According to ChEMBL document CHEMBL1122861, “Synthesis and activity profiles of novel cyclic opioid peptide monomers and dimers” (J Med Chem, 1985):
Where a SMILES comes first, the peptide text is derived from it. Bridges are numbered along the chain shown (N, C = ends). [ ]: non-standard residue; d: D form. Orn = NCCC[C@H](N)C(=O)O

What was measured:
[1] = molecular target: Delta-type opioid receptor (Rattus norvegicus, UniProt P33533); experiment: Displacement of [3H]DSLET from Opioid receptor delta 1 from rat brain homogenate; format: tissue-based
Delta-type opioid receptor, sequence (P33533 whole entry): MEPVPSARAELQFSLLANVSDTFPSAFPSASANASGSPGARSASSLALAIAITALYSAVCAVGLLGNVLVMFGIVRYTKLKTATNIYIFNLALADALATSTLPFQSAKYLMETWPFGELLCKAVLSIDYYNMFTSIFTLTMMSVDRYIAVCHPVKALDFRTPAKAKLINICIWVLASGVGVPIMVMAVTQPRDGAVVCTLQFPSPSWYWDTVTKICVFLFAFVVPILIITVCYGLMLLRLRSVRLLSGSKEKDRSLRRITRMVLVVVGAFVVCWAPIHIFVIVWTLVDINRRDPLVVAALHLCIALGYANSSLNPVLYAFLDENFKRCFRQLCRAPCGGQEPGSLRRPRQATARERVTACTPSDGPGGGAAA

Mu-type opioid receptor = Mu-type opioid receptor (Rattus norvegicus, UniProt P33535); experiment: Evaluated for its ability to displace [3H]DAGO binding to Opioid receptor mu 1 from rat brain homogenate; format: tissue-based
Mu-type opioid receptor, sequence (P33535 whole entry): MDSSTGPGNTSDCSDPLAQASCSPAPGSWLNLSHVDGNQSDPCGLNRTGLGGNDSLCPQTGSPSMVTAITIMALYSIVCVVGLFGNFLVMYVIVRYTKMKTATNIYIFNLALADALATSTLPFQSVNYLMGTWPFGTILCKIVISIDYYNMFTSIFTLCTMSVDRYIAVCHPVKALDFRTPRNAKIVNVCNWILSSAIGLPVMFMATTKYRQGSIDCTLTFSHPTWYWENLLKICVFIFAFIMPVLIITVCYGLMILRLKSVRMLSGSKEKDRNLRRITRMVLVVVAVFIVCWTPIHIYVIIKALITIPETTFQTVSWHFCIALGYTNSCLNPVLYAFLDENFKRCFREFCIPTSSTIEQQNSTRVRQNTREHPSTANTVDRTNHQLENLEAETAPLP

Mus musculus = organism: Mus musculus; experiment: Tested for inhibition of electrically evoked contractions of the mouse vas deferens(MVD).; format: functional
Procedure, shortened: (§1)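 Isolated tissue bioassay, electrically evoked contractions; inhibition measured. A log dose–response curve with [Leu5]enkephalin as standard was run on each ileum or vas preparation. Test-peptide IC50 values were normalized against that standard by a published procedure. Mean of three determinations ±SEM.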

Cavia porcellus [2] = organism: Cavia porcellus; experiment: Tested for inhibition of electrically evoked contractions of the guinea pig ileum(GPI).; format: functional; procedure, shortened: as §1
Cavia porcellus [3] = organism: Cavia porcellus; experiment: Tested for sensitivity to naloxone in the guinea pig ileum assay.; format: functional
Procedure, shortened: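 Electrically stimulated guinea pig ileum. IC50 was determined with and without a fixed 5 nM naloxone. Ke for naloxone as antagonist was derived from the ratio of those IC50 values.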

Row | SMILES | Ki [1] | Ki (Mu-type opioid receptor) | IC50 (Mus musculus) | IC50 (Cavia porcellus [2]) | Ke (Cavia porcellus [3])
1 | NC(=O)[C@@H]1CCC(=O)NCCCC[C@@H](NC(=O)[C@@H](N)Cc2ccc(O)cc2)C(=O)N[C@@H](Cc2ccccc2)C(=O)N1 [listing 1 of 2 here] | 0.00436 µM | 0.00143 µM | 0.00521 µM | 0.00293 µM | –
2 | NC(=O)[C@@H]1CCC(=O)NCCCC[C@@H](NC(=O)[C@@H](N)Cc2ccc(O)cc2)C(=O)N[C@@H](Cc2ccccc2)C(=O)N1 [listing 2 of 2 here] | – | – | – | – | 1.8 nM
3 | CC(C)C[C@@H]1NC(=O)[C@H](NC(=O)[C@@H](N)Cc2ccc(O)cc2)CCCNC(=O)C[C@@H](C(N)=O)NC1=O | 8.16 µM | 6.8 µM | 40.4 µM | 5.41 µM | –
4 | NC(=O)[C@@H]1CCCCNC(=O)CC[C@@H](NC(=O)[C@@H](N)Cc2ccc(O)cc2)C(=O)N[C@@H](Cc2ccccc2)C(=O)N1 [listing 1 of 2 here] | 0.0493 µM | 0.000994 µM | 0.101 µM | 0.00799 µM | –
5 | NC(=O)[C@@H]1CCCCNC(=O)CC[C@@H](NC(=O)[C@@H](N)Cc2ccc(O)cc2)C(=O)N[C@@H](Cc2ccccc2)C(=O)N1 [listing 2 of 2 here] | – | – | – | – | 0.81 nM
6 | NC(=O)[C@@H]1CCCNC(=O)C[C@@H](NC(=O)[C@@H](N)Cc2ccc(O)cc2)C(=O)N[C@@H](Cc2ccccc2)C(=O)N[C@H](C(N)=O)CCCNC(=O)C[C@@H](NC(=O)[C@@H](N)Cc2ccc(O)cc2)C(=O)N[C@@H](Cc2ccccc2)C(=O)N1 [listing 1 of 2 here] | 0.129 µM | 0.0859 µM | 0.579 µM | 1.16 µM | –
7 | NC(=O)[C@@H]1CCCNC(=O)C[C@@H](NC(=O)[C@@H](N)Cc2ccc(O)cc2)C(=O)N[C@@H](Cc2ccccc2)C(=O)N[C@H](C(N)=O)CCCNC(=O)C[C@@H](NC(=O)[C@@H](N)Cc2ccc(O)cc2)C(=O)N[C@@H](Cc2ccccc2)C(=O)N1 [listing 2 of 2 here] | – | – | – | – | 1.62 nM
8 | NC(=O)[C@@H]1CC(=O)NCCC[C@@H](NC(=O)[C@@H](N)Cc2ccc(O)cc2)C(=O)N[C@@H](Cc2ccccc2)C(=O)N[C@H](C(N)=O)CC(=O)NCCC[C@@H](NC(=O)[C@@H](N)Cc2ccc(O)cc2)C(=O)N[C@@H](Cc2ccccc2)C(=O)N1 [listing 1 of 2 here] | 0.0422 µM | 0.0256 µM | 0.0991 µM | 0.111 µM | –
9 | NC(=O)[C@@H]1CC(=O)NCCC[C@@H](NC(=O)[C@@H](N)Cc2ccc(O)cc2)C(=O)N[C@@H](Cc2ccccc2)C(=O)N[C@H](C(N)=O)CC(=O)NCCC[C@@H](NC(=O)[C@@H](N)Cc2ccc(O)cc2)C(=O)N[C@@H](Cc2ccccc2)C(=O)N1 [listing 2 of 2 here] | – | – | – | – | 1.36 nM
10 | NC(=O)[C@@H]1CCC(=O)NCCC[C@@H](NC(=O)[C@@H](N)Cc2ccc(O)cc2)C(=O)NCC(=O)N1 | 4.99 µM | 1.76 µM | > 40 µM | 8.75 µM | –
11 | NC(=O)[C@@H]1CCCNC(=O)C[C@@H](NC(=O)[C@@H](N)Cc2ccc(O)cc2)C(=O)N[C@@H](Cc2ccccc2)C(=O)N1 (H-Y[dD]F[Orn]-NH2; lactam 2-4) [listing 1 of 2 here] | – | – | 8.57 µM | 0.522 µM | –
12 | NC(=O)[C@@H]1CCCNC(=O)C[C@@H](NC(=O)[C@@H](N)Cc2ccc(O)cc2)C(=O)N[C@@H](Cc2ccccc2)C(=O)N1 (H-Y[dD]F[Orn]-NH2; lactam 2-4) [listing 2 of 2 here] | – | – | – | – | 1.28 nM
